DTT redox prof – compounds producing H2O2 with reducing agent – biochemical, NIH compound library profiling, artefact control for MLSCN library redox annotation, primary screen | DTT-dependent redox cycling H2O2, phenol red/HRP absorbance; 100% = 100 µM peroxide control, 0% = buffer | activation, % at 10 µM | 200,000 tested, 0.03% active | AID 878, 2007;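 active means activation of at least 50% relative to the plate's high and low controls in the primary single-dose screen; inactive means activation below 50%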;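 further: compound incubated with DTT at 0.8 mM final as the reducing agent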
T cruzi inh – inhibitors of intracellular T. cruzi growth, primary screen, luminescence, NIH3T3 host cells. T. cruzi beta-gal in NIH3T3, 90 h. inhibition, % (concentration not given with the values). 300,000 tested, 1.4% active;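 active means mean inhibition across valid replicates above about 55%, limit read from the data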;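 further: signal also drops with host cell toxicity which is not excluded here; higher percent means less beta-gal luminescence so fewer parasites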
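assay system = mouse NIH/3T3 fibroblasts infected with β-gal-expressing T. cruzi Tulahuen C4 | input = 5,000 NIH/3T3 host cells per well | buffer or medium = DMEM plus 2% FBS | timing = 3 h host attachment, then at least 90 h co-culture | measured by = GalScreen luminescence, 60 min | evaluation = luminescence reflecting intracellular parasite burden, expressed as percent inhibition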
MPTP block – mitochondrial permeability transition pore inhibitors, primary screen, biochemical, isolated mouse mitochondria, absorbance | Ca2+ swelling absorbance, 30 min | inhibition, % at 10 µM | 360,000 tested, 1.4% active | AID 602449, 2012;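 active means inhibition of 50% or more, scaled per plate between neutral and stimulator controls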
Hep lipid drop – inhibitors of hepatocyte lipid droplet formation, primary screen, imaging, high-throughput imaging, BODIPY stain; AML12 mouse hepatocytes, oleate lipid droplets; inhibition, % at 6.5 µM; 240,000 tested, 0.4% active;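 active means lipid droplet intensity inhibited by at least 50%, with more than 500 cells counted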
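System: AML12 hepatocytes (mouse). Probe or stimulus: oleic acid at 100 µM to induce lipid droplet formation. Times: overnight treatment with compound plus oleate. Detection: Image-based BODIPY and DAPI two-channel analysis. Evaluation: percent inhibition of filter-corrected integrated lipid droplet intensity per well.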
Lmaj promast – Leishmania major promastigote growth inhibition, primary screen; Leishmania major promastigotes, resazurin fluorescence viability; inhibition, % at 10 µM; 200,000 tested, 9% active; in the data active means inhibition above about 50%;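 further: promastigotes grown with compound for 44 hours at 28 °C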
A number is an active result; n = inactive; x = no result shown. Only a selection was taken, and hits are over-represented in it overall.

SMILES	DTT redox prof	T cruzi inh	MPTP block	Hep lipid drop	Lmaj promast
Cc1nc(CSc2nc3[nH]ncc3c(=O)n2-c2ccccc2)cs1	n	n	n	n	n
CCOc1cc(/C=N/NC(=O)c2cc(-c3cccnc3)nc3ccccc23)ccc1O	n	n	n	n	n
COc1ccc(-n2nc([N+](=O)[O-])c(=NCc3ccc4c(c3)OCO4)n2O)cc1	n	n	n	n	97
COc1cccc2c1C(=O)CC1C2CCC2CC(=O)CCC21C (centres undefined)	x	n	n	x	x
O=C1/C(=C/c2cccnc2)SC(=S)N1C1CCS(=O)(=O)C1 (centres undefined)	n	n	n	n	92
CCCC(=O)Nc1nc(C)c(-c2csc(Nc3cc(OC)ccc3OC)n2)s1	n	n	n	x	n
COc1ccc2ncc(S(=O)(=O)c3ccccc3)c(N3CCN(c4ccccc4)CC3)c2c1	n	n	n	n	99.1
C=CCOc1ccc(CNC(C)(C)CO)cc1OCC	n	n	n	x	n
C/C(=N\OC(=O)c1ccc(Br)cc1)c1ccccn1	x	n	n	n	88
COc1ccc(Cl)cc1NC(=O)CCN1CCN(c2ccccc2C)CC1	n	n	n	x	n
Oc1c(C(Nc2cccc(C(F)(F)F)c2)c2ccncc2)ccc2cccnc12 (centres undefined)	n	78.6	n	n	100.1
Cc1cc(C(=O)CSc2n[nH]c(N)n2)c(C)n1-c1ccc2c(c1)OCO2	n	n	n	n	60
CCOc1cccc(CNCCO)c1OCc1ccc(Cl)cc1	n	n	n	n	n
CC1CN(CCOc2ccc([N+](=O)[O-])cc2)CC(C)O1 (centres undefined)	n	n	n	n	85
CCCCOCCCNC(=O)N[C@H](C(=O)OC)C(C)CC (some centres undefined)	x	n	n	n	x
COc1ccc(C(=O)NCCCn2cccn2)cc1OC1CCN(C(C)=O)CC1	x	n	n	n	x
Cn1c(=NC(=O)CCl)sc2ccccc21	n	62	n	x	84
CCn1c(SCC(=O)c2c[nH]c3ccccc23)nnc1-c1cccs1	n	n	n	n	n
N#Cc1c(N2CCCCC2)nc(N)c2c(N)nc3c(c12)CC(CCl)O3 (centres undefined)	n	n	n	n	n
COc1ccc(C(=O)Cc2cc3ccccc3oc2=O)cc1	x	n	n	n	x
O=C(NCCNC1CCC(c2ccccc2)CC1)c1ccc(F)cc1 (centres undefined)	n	n	n	n	94
CCCCCCCCn1c(=O)c(C(=O)OCC)c(O)c2ccccc21	n	n	n	n	n
CCn1cc(/C=N/NC(=O)COc2cccc3cccnc23)c2ccccc21	n	n	n	n	60
Cc1ccc(NCc2ccc(C)s2)cc1	x	71	x	n	x
COc1ccccc1C1CCN(Cc2ccccc2)CC1	x	n	n	n	x
SMILES	DTT redox prof	T cruzi inh	MPTP block	Hep lipid drop	Lmaj promast
COC(=O)N/N=C/c1ccc(-c2cc(Cl)cc(Cl)c2)o1	n	n	n	n	n
CC1CCN(CC(=O)N2CCN(c3ccccc3)CC2)CC1	x	n	n	n	x
CCCCOC(=O)CCN1C(=O)/C(=C2\SC(=S)N(CCC(=O)OCCCC)C2=O)SC1=S	n	n	n	n	66
CSCCC(C(=O)Nc1c(C)cccc1C)N1CCN(c2ccc(F)cc2)CC1 (centres undefined)	x	x	n	x	x
CC1=CC(C)(C)N(S(=O)(=O)c2ccc(C)cc2)c2ccccc21	n	n	n	n	100.0
Cc1cc(NC(=O)CCN2CC(C)OC(C)C2)ccc1Br (centres undefined)	x	n	n	n	x
Cc1scc(C(=O)N/N=C/c2ccc(Cl)s2)c1C	n	n	n	n	n
Cc1ccc(NC(=O)c2ccc(NCCN)c([N+](=O)[O-])c2)cc1	n	n	n	n	88.6
Cc1ccc(OCCn2c(=O)n(C)c3ccccc32)cc1	n	n	n	n	n
Cc1ccc(C)c(N=Nc2nc3ccccc3n2C)c1	n	n	n	x	82.5
O=C(CCl)Nc1cn(-c2ccccc2)nc1-c1ccc(F)cc1	n	n	n	n	84.4
COC(=O)[C@@]1(Cc2ccccc2)[C@H]2c3cc(C(=O)N4CCCC4)n(Cc4ccsc4Br)c3C[C@H]2CN1C(=O)c1ccccc1	n	x	x	n	54
Clc1ccc(CNC2CCCC2)c(Cl)c1	n	n	n	n	93.8

Screening results as filed in PubChem BioAssay.
